# The list is not random: actives were taken first. Their share in the collection is about 2.6%.
# T cell HTS = modulates CD8 T cell binding to vesicles; AID 2052; response (vesicle binding), % at 7 µM; 2C CD8+ T cell-vesicle binding, flow cytometry; hits give low values; actives 0.068% (n = 330,000);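 active = response, share of CD8 T cells binding vesicles, and their 90th percentile fluorescence all below set limits, cut at about 80% in these data, passing the limit was not always enough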;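 also: values below 100% mean blocked vesicle binding to the CD8+ T cells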
#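 System: murine 2C transgenic CD8+ T lymphocytes; also added: QL9-loaded Drosophila micro-vesicles; times: binding 1.5 h at 37 °C; measured by: flow cytometry, PE anti-B7-1 (FL2) versus Alexa647 anti-CD8 (FL8), PFA-fixed; control set: Peptide-free naked vesicles (low) and QL9 vesicles with 0.7% DMSO vehicle (high)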
# Rin1-Abl PPI inh = human Rin1-Abl interaction inhibition; P00519+Q13671; TR-FRET Rin1/Abl binding, biochemical; inhibition, % at 7.35 µM; actives 0.4% (n = 360,000); AID 588664; in the data active = inhibition above about 5%, passing the limit was not always enough
# GRK2 inh = human GRK2 inhibition via aptamer displacement; P25098; bead flow cytometry, FAM-aptamer displacement from GRK2; inhibition of aptamer binding, % at 10 µM; actives 0.59% (n = 330,000);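 active = inhibition of aptamer binding above 40%, roughly 3 SD of noise, on plates passing a quality check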;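 also: median bead fluorescence of bound FAM aptamer so fluorescent compounds give negative values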
# SKN-1 inh = C. elegans SKN-1 inhibition; actives 0.49% (n = 360,000); AID 624304; C. elegans VP596 Pgst-4::GFP/RFP ratio, acrylamide-induced, 24 h; inhibition, % at 21.8 µM;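 active = interference check ratio from 0.5 to 1.5 plus GFP to RFP signal ratio inhibition reaching or exceeding a fixed threshold, cut at about 30% in these data, passing the limit was not always enough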
# Myeloid diff MLP = compounds promoting myeloid differentiation; ER-HoxA9 myeloid progenitors, lysozyme-GFP differentiation, flow cytometry; calls only at 10 µM; actives 1% (n = 360,000); AID 624256;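 active = normalized GFP-positive differentiation at or above the plate's own cutoff, the solvent-only control mean plus 3 SD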;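 also: cells exposed to compound for four days before flow analysis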
# Rce1 inhib = inhibitors of yeast Ras-converting enzyme. actives 0.27% (n = 290,000). Q03530. yeast membranes, quenched prenylated peptide cleavage fluorescence. calls only;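 active = fall in fluorescence gain of 50% or more versus controls, with final raw signal at or below 3038400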;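 also: plate controls were neutral control wells for no effect and wells lacking membranes for full effect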
# Target sequence (Q03530 whole entry, looked up): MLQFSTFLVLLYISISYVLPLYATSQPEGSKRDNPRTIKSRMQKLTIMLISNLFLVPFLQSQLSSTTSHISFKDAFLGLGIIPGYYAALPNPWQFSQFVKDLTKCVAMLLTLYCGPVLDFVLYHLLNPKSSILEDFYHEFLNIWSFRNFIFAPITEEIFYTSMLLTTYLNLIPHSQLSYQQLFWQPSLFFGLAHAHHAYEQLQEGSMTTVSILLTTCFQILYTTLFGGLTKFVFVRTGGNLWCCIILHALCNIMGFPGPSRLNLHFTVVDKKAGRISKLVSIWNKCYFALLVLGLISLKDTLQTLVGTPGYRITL
# Myeloid diff = promotes myeloid progenitor differentiation; ER-HoxA9 myeloid progenitors, GFP/Mac1 double-positive flow; calls only; shares compounds with Myeloid diff MLP; actives 2% (n = 2,300); AID 651706;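 active = share of green or green-and-red cells above 9 and 9% in run 1 or 4 and 3% in run 2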
# GFP autofluor = counter-screen for myeloid differentiation promoters: compound fluorescence | shares compounds with Myeloid diff MLP | ER-HoxA9 myeloid progenitors, no estrogen, GFP autofluorescence flow cytometry; vehicle wells 0%, positive control 100% | fluorescence response, % (no concentration beside the values) | actives 7.4% (n = 2,300) | AID 651707;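 active = over 5% cells positive for green fluorescent reporter, or over 2% positive for both it and APC stain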;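 also: range taken on the double positive population between DMSO and positive control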
# * marks the source's active call; other numbers are inactive results; i = inactive; u = inconclusive; x = not tested or not shown; + = active, no number.
SMILES,T cell HTS,Rin1-Abl PPI inh,GRK2 inh,SKN-1 inh,Myeloid diff MLP,Rce1 inhib,Myeloid diff,GFP autofluor
CCC(=O)Nc1nnc(-c2cccs2)s1,185.8,0.3,0.0,10.0,i,i,x,x
O=C(Nc1ccc2c(c1)OCO2)c1ccc(Br)c(S(=O)(=O)N2CCCC2)c1,267.3,0.0,0.0,1.8,+,i,i,0.0
NNC(=O)c1ccc(CSc2cccc3cccnc23)cc1,198.1,0.5,0.0,3.3,i,i,i,0.3
Cn1c(CCNC(=O)c2ccccc2)nc2ccccc21,321.6,-1.0,1.0,1.5,i,i,x,x
Cc1ccc(C(=O)CSc2nnc(-c3cccnc3)n2N)cc1,176.4,-2.2,2.0,-1.5,i,i,i,0.0
Cc1cccc(NC(=O)CNC(=O)COC(=O)c2ccco2)c1C,301.0,-1.5,3.0,-4.3,i,x,x,x
CCOCCCNC(=O)C1(O)c2cc(Br)ccc2NC(=O)N1c1ccc(CC)cc1 (centres undefined),547.6,-0.6,0.0,20.4,i,i,x,x
O=C(NCCCN1CCCC1=O)c1ccc([N+](=O)[O-])s1,255.4,-2.2,0.0,6.2,i,i,x,x
Cc1nc(C(F)(F)F)ccc1C(=O)N1CCC1(C)C(=O)NS(=O)(=O)c1cccc(Cl)c1 (centres undefined),x,-0.1,x,3.7,i,x,x,x
O=C(O)CN(c1ccccn1)S(=O)(=O)c1ccc(Cl)cc1,594.2,-1.7,3.0,-3.5,+,i,i,1.1
CC(C)(C)N1CC(C(=O)O)CC1=O (centres undefined),209.2,0.7,3.0,10.1,i,i,x,x
Cc1cccc(Nc2nc(NCC3CCCO3)nc(N)c2[N+](=O)[O-])c1 (centres undefined),114.7,-1.7,0.0,13.8,+,i,i,0.0
CC(NC(C)c1ccccc1Cl)C(=O)Nc1cccc(S(=O)(=O)N2CCCCC2)c1 (centres undefined),509.2,0.6,0.0,17.5,i,x,x,x
O=C(N/N=C/c1c[nH]c2ccccc12)c1[nH]c2ccc(Br)cc2c1-c1ccccc1,x,0.6,x,9.7,u,i,x,x
Cn1c(=O)c2ccccc2n(Cc2ccccc2Cl)c1=O,296.5,0.6,0.0,-4.2,i,x,i,0.0
Cc1ccc(NC(=O)C2C(=O)N(C)c3ccccc32)cc1 (centres undefined),275.8,0.2,1.0,8.5,i,i,x,x
C/C(=N\NC(=O)CNc1ccc(F)cc1)c1cc2ccccc2o1,138.8,-2.2,4.0,2.3,+,i,i,0.0
O=C(c1ccco1)N1CC2(CC(c3ccc(Cl)cc3)=NO2)CN1Cc1ccc(Br)cc1 (centres undefined),x,-3.5,x,-2.8,i,x,i,0.0
CC(O)C(NS(=O)(=O)c1ccc(Cl)cc1)C(=O)OCC(=O)c1c[nH]c2ccccc12 (centres undefined),205.4,-3.9,0.0,-6.1,i,i,x,x
CCOC(=O)C1CCN(S(=O)(=O)CCNC(=O)c2cccc(OC)c2)CC1,i,3.4,0.0,-7.7,i,i,x,x
Cc1cccnc1CNC(=O)C1(C)CCCN1CC(C)C (centres undefined),x,-1.0,x,2.3,i,x,x,x
CC(=O)c1cccc(Nc2cc(C)nc3ccccc23)c1,376.0,-4.4,0.0,15.9,i,i,x,x
CCCC(NC(=O)C(C)N1CCN(S(=O)(=O)c2ccccc2)CC1)c1ccccc1 (centres undefined),270.0,1.6,0.0,2.8,i,x,x,x
Cc1cc(Cl)ccc1C(O)c1ncc(-c2cccc3ccccc23)[nH]1 (centres undefined),x,-1.9,x,5.4,i,x,x,x
CC(NC(=O)[C@H](C)NC(=O)[C@@H]1CSC2c3ccccc3C(=O)N21)c1ccccc1 (some centres undefined),712.3,-6.1,0.0,8.0,i,i,x,x
SMILES,T cell HTS,Rin1-Abl PPI inh,GRK2 inh,SKN-1 inh,Myeloid diff MLP,Rce1 inhib,Myeloid diff,GFP autofluor
Cc1nc(SC(C)C(=O)NCC2CCCO2)c2cc(-c3ccccc3)sc2n1 (centres undefined),433.9,-2.4,0.0,24.9,+,i,i,38.6*
N#C/C(=C/c1cccs1)c1ccccn1,350.5,-1.7,0.0,21.7,i,i,x,x
CCC(=O)Nc1cccc(NC(=O)c2ccccc2Cl)c1,123.8,1.8,0.0,7.0,i,i,i,0.0
Cc1ccc(S(=O)(=O)N(CC(=O)N(C)C)c2cccc([N+](=O)[O-])c2)cc1,333.0,1.2,3.0,-26.3,+,i,i,0.0
C#Cc1cccc(Nc2nc(NC(C)C)nc3ccsc23)c1,x,-0.2,x,17.2,i,x,x,x
O=C(NCCN1CCc2ccccc2C1)C1CCN(S(=O)(=O)N2CCCCC2)CC1,x,3.4,0.0,2.7,i,i,i,0.0
O=c1[nH]c(=S)[nH]c2c1[C@H](CCc1cccc(Cl)c1)O[C@H](C1CCCC1)C2,x,x,x,-9.9,i,x,x,x
Cc1nn(-c2ncc(C(F)(F)F)cc2Cl)c(=O)n1-c1c(F)cccc1F,159.0,2.5,0.0,2.5,i,i,x,x
N#CC(C#N)=c1ccc2c(c1)N1C(c3ccccc3)=CC(c3ccccc3)C3CCCCC31N=2 (centres undefined),568.5,3.9,1.0,0.5,+,i,i,0.0
CC(C)c1cc(C(=O)OCC(=O)NC2CCS(=O)(=O)C2)c(O)c(C(C)C)c1 (centres undefined),x,1.7,x,13.2,i,x,x,x
COC(=O)c1cn(NC(=O)c2ccc(OC)c(OC)c2)c(=O)c2ccccc12,176.6,-0.6,0.0,-5.3,+,i,i,0.0
COc1ccc(C(=O)NCC(=O)N2CCN(c3ncccn3)CC2)cc1OC,271.1,3.2,2.0,9.1,i,x,x,x
CCOC(=O)N1CCC(N2CCN(S(=O)(=O)c3ccc(OC)cc3)CC2)CC1,278.1,0.5,2.0,3.7,i,i,i,3.5*
Cc1cc(=O)oc2cc(OCc3ccc(S(=O)(=O)N4CCOCC4)cc3)ccc12,422.0,1.6,0.0,-6.2,+,i,i,0.4
COc1ccc(OCCN2CCN(C(=O)c3ccc(OC)cc3)CC2)cc1,509.2,1.8,0.0,4.6,i,i,x,x
CCOC(=O)Cc1nc(-c2ccc(Cl)cc2)n[nH]1,191.9,0.0,0.0,6.3,i,i,x,x
Cc1[nH]n(-c2ccccc2)c(=O)c1C(=O)c1cccc(F)c1,272.5,-0.3,2.0,-0.8,i,i,i,0.3
C[C@@H]1CN([C@@H](C)CO)C(=O)CCCn2nncc2CO[C@@H]1CN(C)C(=O)Nc1cccc(Oc2ccccn2)c1,x,-4.0,x,-0.6,i,x,i,0.0

# Source: PubChem BioAssay (several laboratories)
